Measurements reported in ChEMBL document CHEMBL2396575, “Curcumin-I Knoevenagel's condensates and their Schiff's bases as anticancer agents: synthesis, pharmacological and simulation studies” (Bioorg Med Chem, 2013).

Legend:
[1] = Hemolytic activity in rabbit RBC at 100 ug/mL after 3 hrs by colorimetric assay relative to control; format: ADME, cell-based, Oryctolagus cuniculus, Erythrocyte; settings: rabbit red blood cells (RBC), read-out: Activity
Outline: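 Rabbit whole blood diluted 0.1 mL in 0.9 mL PBS, incubated with test compound at 37 °C for 3 h, then centrifuged at 3800 rpm for 15 min. Supernatant mixed with Drabkin's reagent for 15 min, cyanmethemoglobin read at 540 nm against a hemoglobin standard curve. Compound absorbance at 540 nm subtracted. Saline served as negative control, distilled water as positive.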

MCF7 [2] = experiment: Anticancer activity against wild-type human MCF7 cells assessed as cell viability at 0.001 ug/mL after 24 hrs by MTT assay relative to control; format: functional; settings: MCF7, 24 h, read-out: Activity
Outline: (§1)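 MCF-7 cells grown in low-glucose DMEM with 10% FBS plus antibiotic/antimycotic. Seeded at 2×10^3 cells/well, incubated 24 h at 37 °C in humidified 5% CO2, then exposed to test compounds for 24 h. Cells washed with PBS, given MTT for 4 h at 37 °C, formazan dissolved in DMSO, absorbance read at 570 nm. Viability taken as the ratio of treated to blank.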

MCF7 [3] = experiment: Anticancer activity against wild-type human MCF7 cells assessed as cell viability at 0.1 ug/mL after 24 hrs by MTT assay relative to control; format: functional; settings: MCF7, 24 h, read-out: Activity; outline: as §1
DNA [4] = experiment: Binding affinity to calf thymus DNA by Benessi-Hilderbrand equation; format: nucleic-acid assay; settings: Bos taurus
Outline: (§2)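 Ct-DNA stock in tris–HCl pH 7.2–7.3, stored at 4 °C, used within 4 days; A260/A280 ≥1.8. DNA concentration from ε260 6600 M⁻¹ cm⁻¹. Compound dissolved in methanol (2.0×10^-4 M) and titrated with DNA (0.3–2.1 ×10^-4) in tris–HCl, UV–vis spectra recorded after each addition. Kb from modified Benesi–Hildebrand (Wolfe) equation.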

MCF7 [5] = experiment: Anticancer activity against wild-type human MCF7 cells assessed as cell viability at 0.01 ug/mL after 24 hrs by MTT assay relative to control; format: functional; settings: MCF7, 24 h, read-out: Activity; outline: as §1
MCF7 [6] = experiment: Anticancer activity against wild-type human MCF7 cells assessed as cell viability at 1 ug/mL after 24 hrs by MTT assay relative to control; format: functional; settings: MCF7, 24 h, read-out: Activity; outline: as §1
MCF7 [7] = experiment: Anticancer activity against wild-type human MCF7 cells assessed as cell viability at 0.0001 ug/mL after 24 hrs by MTT assay relative to control; format: functional; settings: MCF7, 24 h, read-out: Activity; outline: as §1
DNA [8] = experiment: Binding affinity to calf thymus DNA assessed as hypochromicity by UV-vis spectroscopic analysis relative to control; format: nucleic-acid assay; set-up: concentration or dose not given beside the values; settings: Bos taurus; outline: as §2

## COc1cccc2c1C(=O)c1c(O)c3c(c(O)c1C2=O)C[C@@](O)(C(=O)CO)C[C@@H]3O[C@H]1C[C@H](N)[C@H](O)[C@H](C)O1 [DOXORUBICIN]
[1]
  hemolysis at 3 h, 100 ug/mL: 42%

## O=Cc1cn(-c2ccccc2)nc1-c1cccc([N+](=O)[O-])c1
MCF7 [2]
  viability at 0.001 µg/mL: 89%
MCF7 [3]
  viability at 0.1 µg/mL: 86%
DNA [4]
  Kb: 2.5 ×10³ /M
[1]
  hemolysis at 3 h, 100 ug/mL: 10%
MCF7 [5]
  viability at 0.01 µg/mL: 89%
MCF7 [6]
  viability at 1 µg/mL: 75%
MCF7 [7]
  viability at 0.0001 µg/mL: 89%
DNA [8]
  Activity: 5.2%

## COc1cc(/C=C/C(=N\NC(N)=O)C(=Cc2cn(-c3ccccc3)nc2-c2cccc([N+](=O)[O-])c2)C(/C=C/c2ccc(O)c(OC)c2)=N/NC(N)=O)ccc1O
MCF7 [2]
  viability at 0.001 µg/mL: 89%
MCF7 [3]
  viability at 0.1 µg/mL: 68%
DNA [4]
  Kb: 9.1 ×10⁴ /M
[1]
  hemolysis at 3 h, 100 ug/mL: 16%
MCF7 [5]
  viability at 0.01 µg/mL: 86%
MCF7 [6]
  viability at 1 µg/mL: 67%
MCF7 [7]
  viability at 0.0001 µg/mL: 91%
DNA [8]
  Activity: 9%

## COc1cc(/C=C/C(=N\NC(N)=O)C(=Cc2cn(-c3ccccc3)nc2-c2ccccc2O)C(/C=C/c2ccc(O)c(OC)c2)=N/NC(N)=O)ccc1O
MCF7 [2]
  viability at 0.001 µg/mL: 91%
MCF7 [3]
  viability at 0.1 µg/mL: 86%
DNA [4]
  Kb: 3 ×10⁴ /M
[1]
  hemolysis at 3 h, 100 ug/mL: 25%
MCF7 [5]
  viability at 0.01 µg/mL: 91%
MCF7 [6]
  viability at 1 µg/mL: 87%
MCF7 [7]
  viability at 0.0001 µg/mL: 92%
DNA [8]
  Activity: 10%

## O=Cc1cn(-c2ccccc2)nc1-c1ccccc1O
MCF7 [2]
  viability at 0.001 µg/mL: 97%
MCF7 [3]
  viability at 0.1 µg/mL: 73%
DNA [4]
  Kb: 1.4 ×10³ /M
[1]
  hemolysis at 3 h, 100 ug/mL: 18%
MCF7 [5]
  viability at 0.01 µg/mL: 92%
MCF7 [6]
  viability at 1 µg/mL: 79%
MCF7 [7]
  viability at 0.0001 µg/mL: 96%
DNA [8]
  Activity: 6.2%

## COc1cc(/C=C/C(=O)C(=Cc2cn(-c3ccccc3)nc2-c2ccc(Cl)cc2)C(=O)/C=C/c2ccc(O)c(OC)c2)ccc1O
MCF7 [2]
  viability at 0.001 µg/mL: 81%
MCF7 [3]
  viability at 0.1 µg/mL: 72%
DNA [4]
  Kb: 7.8 ×10⁵ /M
[1]
  hemolysis at 3 h, 100 ug/mL: 16%
MCF7 [5]
  viability at 0.01 µg/mL: 75%
MCF7 [6]
  viability at 1 µg/mL: 65%
MCF7 [7]
  viability at 0.0001 µg/mL: 95%
DNA [8]
  Activity: 8.1%

## COc1cc(/C=C/C(=O)C(=Cc2cn(-c3ccccc3)nc2-c2ccccc2O)C(=O)/C=C/c2ccc(O)c(OC)c2)ccc1O
MCF7 [2]
  viability at 0.001 µg/mL: 97%
MCF7 [3]
  viability at 0.1 µg/mL: 91%
DNA [4]
  Kb: 2.1 ×10⁴ /M
[1]
  hemolysis at 3 h, 100 ug/mL: 20%
MCF7 [5]
  viability at 0.01 µg/mL: 93%
MCF7 [6]
  viability at 1 µg/mL: 88%
MCF7 [7]
  viability at 0.0001 µg/mL: 100%
DNA [8]
  Activity: 13%

## COc1cc(/C=C/C(=N\NC(N)=O)C(=Cc2cn(-c3ccccc3)nc2-c2ccc(Cl)cc2)C(/C=C/c2ccc(O)c(OC)c2)=N/NC(N)=O)ccc1O
MCF7 [2]
  viability at 0.001 µg/mL: 81%
MCF7 [3]
  viability at 0.1 µg/mL: 78%
DNA [4]
  Kb: 8.1 ×10⁵ /M
[1]
  hemolysis at 3 h, 100 ug/mL: 17%
MCF7 [5]
  viability at 0.01 µg/mL: 81%
MCF7 [6]
  viability at 1 µg/mL: 74%
MCF7 [7]
  viability at 0.0001 µg/mL: 87%
DNA [8]
  Activity: 11%

## COc1cc(/C=C/C(=N\NC(N)=O)C(=Cc2cn(-c3ccccc3)nc2-c2ccc([N+](=O)[O-])cc2)C(/C=C/c2ccc(O)c(OC)c2)=N/NC(N)=O)ccc1O
MCF7 [2]
  viability at 0.001 µg/mL: 105%
MCF7 [3]
  viability at 0.1 µg/mL: 92%
DNA [4]
  Kb: 2.6 ×10⁴ /M
[1]
  hemolysis at 3 h, 100 ug/mL: 11%
MCF7 [5]
  viability at 0.01 µg/mL: 95%
MCF7 [6]
  viability at 1 µg/mL: 98%
MCF7 [7]
  viability at 0.0001 µg/mL: 110%
DNA [8]
  Activity: 8%

## O=Cc1cn(-c2ccccc2)nc1-c1ccc(Cl)cc1
MCF7 [2]
  viability at 0.001 µg/mL: 98%
MCF7 [3]
  viability at 0.1 µg/mL: 90%
DNA [4]
  Kb: 7.6 ×10⁴ /M
[1]
  hemolysis at 3 h, 100 ug/mL: 9%
MCF7 [5]
  viability at 0.01 µg/mL: 98%
MCF7 [6]
  viability at 1 µg/mL: 59%
MCF7 [7]
  viability at 0.0001 µg/mL: 100%
DNA [8]
  Activity: 5.6%

## O=Cc1cn(-c2ccccc2)nc1-c1ccc([N+](=O)[O-])cc1
MCF7 [2]
  viability at 0.001 µg/mL: 97%
MCF7 [3]
  viability at 0.1 µg/mL: 96%
DNA [4]
  Kb: 1.9 ×10³ /M
[1]
  hemolysis at 3 h, 100 ug/mL: 7%
MCF7 [5]
  viability at 0.01 µg/mL: 86%
MCF7 [6]
  viability at 1 µg/mL: 80%
MCF7 [7]
  viability at 0.0001 µg/mL: 106%
DNA [8]
  Activity: 7.7%

## COc1cc(/C=C/C(=O)C(=Cc2cn(-c3ccccc3)nc2-c2cccc([N+](=O)[O-])c2)C(=O)/C=C/c2ccc(O)c(OC)c2)ccc1O
MCF7 [2]
  viability at 0.001 µg/mL: 96%
MCF7 [3]
  viability at 0.1 µg/mL: 85%
DNA [4]
  Kb: 9.4 ×10⁴ /M
[1]
  hemolysis at 3 h, 100 ug/mL: 14%
MCF7 [5]
  viability at 0.01 µg/mL: 88%
MCF7 [6]
  viability at 1 µg/mL: 70%
MCF7 [7]
  viability at 0.0001 µg/mL: 99%
DNA [8]
  Activity: 29%

## COc1cc(/C=C/C(=O)C(=Cc2cn(-c3ccccc3)nc2-c2ccc([N+](=O)[O-])cc2)C(=O)/C=C/c2ccc(O)c(OC)c2)ccc1O
MCF7 [2]
  viability at 0.001 µg/mL: 98%
MCF7 [3]
  viability at 0.1 µg/mL: 92%
DNA [4]
  Kb: 1.4 ×10⁴ /M
[1]
  hemolysis at 3 h, 100 ug/mL: 10%
MCF7 [5]
  viability at 0.01 µg/mL: 95%
MCF7 [6]
  viability at 1 µg/mL: 90%
MCF7 [7]
  viability at 0.0001 µg/mL: 98%
DNA [8]
  Activity: 12.3%
